Rows were chosen to be rich in hits. Some 2.3% of all compounds tested hit in one or more screens of this group.
GPR7 antagonist: human neuropeptides B/W receptor 1 antagonism; P48145; GPR7-expressing cells, fluorescence antagonist assay; inhibition, % at 4.4 µM; 290,000 compounds, 1.1% hits; AID 1861; in the data active = inhibition above about 16%, passing the limit was not always enough;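 also: cells stimulated with the agonist NPW; 0% = agonist with vehicle and 100% = vehicle without agonist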
CHT PAM: allosterically activates the human high affinity choline transporter. CHT-expressing cells, membrane potential dye, choline EC20; stronger effect = higher value; LV-AA mutant CHT in HEK293 cells. 310,000 compounds, 0.49% hits. B-score at 10 µM. AID 488977;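 active = initial fluorescence not abnormally high and integrated response B-score, plate-corrected, over 3 SD above library mean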
p-CIP stab down: compounds decreasing mouse p/CIP protein stability. Q05BA5. decrease of EGFP signal, % at 10 µM. AID 1984. 290,000 compounds, 0.01% hits. F442A p/CIP-EGFP cells, EGFP fluorescence, 16 h;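 active = EGFP signal decrease of at least 30% at 10 µM or well 3 SD below plate mean, unless failing retest; inactive = the rest, including hits failing retest or dose response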
Target sequence (Q05BA5 1-1403): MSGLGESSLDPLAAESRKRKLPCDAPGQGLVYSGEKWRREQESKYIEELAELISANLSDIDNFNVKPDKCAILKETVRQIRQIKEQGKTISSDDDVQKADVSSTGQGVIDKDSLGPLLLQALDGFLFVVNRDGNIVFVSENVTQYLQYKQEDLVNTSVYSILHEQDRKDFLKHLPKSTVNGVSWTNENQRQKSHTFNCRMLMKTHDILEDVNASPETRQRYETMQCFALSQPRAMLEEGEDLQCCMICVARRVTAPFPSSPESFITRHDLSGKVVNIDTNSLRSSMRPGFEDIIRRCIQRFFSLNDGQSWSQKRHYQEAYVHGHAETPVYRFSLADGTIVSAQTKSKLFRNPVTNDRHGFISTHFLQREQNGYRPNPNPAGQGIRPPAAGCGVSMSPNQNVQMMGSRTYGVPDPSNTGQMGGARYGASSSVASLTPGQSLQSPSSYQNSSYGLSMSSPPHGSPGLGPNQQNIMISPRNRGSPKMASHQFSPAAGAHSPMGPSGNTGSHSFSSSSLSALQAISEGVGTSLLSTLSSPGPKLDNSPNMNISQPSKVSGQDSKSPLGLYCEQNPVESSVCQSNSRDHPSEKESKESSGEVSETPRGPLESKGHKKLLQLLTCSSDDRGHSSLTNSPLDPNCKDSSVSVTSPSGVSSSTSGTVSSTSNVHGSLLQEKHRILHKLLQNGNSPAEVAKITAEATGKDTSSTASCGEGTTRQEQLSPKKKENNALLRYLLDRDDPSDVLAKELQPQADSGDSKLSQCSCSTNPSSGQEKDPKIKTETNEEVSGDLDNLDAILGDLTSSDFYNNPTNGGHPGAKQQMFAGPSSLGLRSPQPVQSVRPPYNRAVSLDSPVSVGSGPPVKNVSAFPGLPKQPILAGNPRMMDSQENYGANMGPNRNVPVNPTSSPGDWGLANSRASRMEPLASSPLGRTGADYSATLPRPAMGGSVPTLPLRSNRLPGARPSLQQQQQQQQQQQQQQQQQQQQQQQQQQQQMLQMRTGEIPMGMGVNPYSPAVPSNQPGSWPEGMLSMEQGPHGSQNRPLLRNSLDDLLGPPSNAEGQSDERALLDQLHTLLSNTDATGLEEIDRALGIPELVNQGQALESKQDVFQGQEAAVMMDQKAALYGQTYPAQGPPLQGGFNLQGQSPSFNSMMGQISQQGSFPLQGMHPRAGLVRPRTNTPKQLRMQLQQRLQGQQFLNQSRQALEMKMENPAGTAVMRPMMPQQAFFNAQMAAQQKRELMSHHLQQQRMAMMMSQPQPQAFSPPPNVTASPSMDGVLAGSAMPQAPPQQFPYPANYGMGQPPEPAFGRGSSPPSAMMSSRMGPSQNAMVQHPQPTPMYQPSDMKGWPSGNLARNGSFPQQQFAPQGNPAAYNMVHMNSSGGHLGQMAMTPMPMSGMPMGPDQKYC
Pemphigus Ab inh: human desmoglein-3 autoantibody binding inhibition | 310,000 compounds, 0.48% hits | AID 588358 | DSG3-coupled beads, scFv-anti-DSG3-GFP binding, flow cytometry; stronger effect = lower value | binding (percent of control), % at 10 µM | P32926;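 active = binding more than 3 SD below its plate's average and above zero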;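 also: hits lower antibody fragment binding to DSG3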
T cell modulator: T cell immune modulation candidate; 2C CD8+ T cell-vesicle binding, flow cytometry; stronger effect = lower value; response (vesicle binding), % at 7 µM; 330,000 compounds, 0.068% hits; AID 2052;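 active = response, share of CD8 T cells binding vesicles, and their 90th percentile fluorescence all below set limits, cut at about 80% in these data, passing the limit was not always enough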;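 also: values below 100% mean blocked vesicle binding to the CD8+ T cells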
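Read-out – percent CD8+ FL2 mean versus row control · System – murine 2C transgenic CD8+ T lymphocytes · Times – 1.5 h cell–vesicle binding at 37 °C, then 20 min icy labelling · Control set – naked vesicles low, QL9 vesicles with vehicle high · Detection – cytometric PE anti-B7-1 and Alexa647 anti-CD8 signals after 1% paraformaldehyde fixation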
CHT block: human CHT choline transport inhibition; Q9GZV3; CHT-expressing cells, membrane potential dye, choline response; stronger effect = lower value; B-score at 10 µM; 310,000 compounds, 0.86% hits; AID 488975;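 active = B-score over 3 SD under the library average, and starting fluorescence ratio not unusually high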;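 also: choline stimulus applied at its EC90 after an EC20 pre-addition; B-score computed on integrated fluorescence ratio after choline addition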
GPR7 antag conf: confirmation of human GPR7 antagonists; 2,400 compounds, 52% hits; inhibition, % at 4.4 µM; GPR7-expressing cells, calcium fluorescence antagonist mode; shares compounds with GPR7 antagonist; AID 1952; in the data active = inhibition above about 24%;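 also: stimulated with the GPR7 agonist NPW; 0% = agonist plus vehicle and 100% = vehicle alone without agonist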
MCHR1 antag: antagonizes human MCHR1, a GPR7 antagonist counter-screen | inhibition, % at 4.4 µM | MCHR1-expressing cells, fluorescence antagonist assay | AID 2148 | 2,400 compounds, 62% hits | shares compounds with GPR7 antagonist; in the data active = inhibition above about 22%;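 also: 0% = vehicle with agonist and 100% = vehicle without agonist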
* hit, by the source's call; i = inactive; nt = not tested or not shown; ! = a repeat was not active.

SMILES	GPR7 antagonist	CHT PAM	p-CIP stab down	Pemphigus Ab inh	T cell modulator	CHT block	GPR7 antag conf	MCHR1 antag
O=C(c1ccc2c(c1)OCO2)N(Cc1cccs1)C1(C(=O)NC2CCCCC2)CCCCC1	31*	i	12	104	544	i	40*	59*
CCOC(=O)C(C(=O)N(C)Cc1ccccc1)C1CCCCC1 (centres undefined)	32*	i	-2	120	264	i	27*	30*
COc1ccccc1C(=O)N(CCC1CCCN1C)c1nc2ccccc2s1 (centres undefined)	24*	i	-24	127	590	i	26*	9
COc1ccc(CCNC(=O)CSc2nc3ccsc3c(=O)n2Cc2ccccn2)cc1OC	nt	nt	nt	103	nt	nt	nt	nt
O=C(CCN1CCCO1)N1CCCC(Nc2cccc(F)c2)C1 (centres undefined)	nt	nt	nt	100	nt	nt	nt	nt
C=CCN1C(=O)CSc2ccc(C(=O)NCc3cccs3)cc21	28*	i	-3	nt	260	i	10	13
Cc1ccc(C(=O)O/N=C/c2c(N3CCOCC3)n(C)c3ccccc23)cc1	0	i	-13	nt	308	i	nt	nt
Nc1nc(Cl)cc(N2CCC(c3cc(-c4ccc(Cl)cc4)n[nH]3)CC2)n1	38*	i	-25	95	743	i	26*	72*
COc1ccc(Nc2c(-c3ccc(OC)cc3)nc3cnccn23)cc1	4	i	-18	101	430	i	nt	nt
Cc1ccc(OCCn2cc(C(=S)N3CCCC3)c3ccccc32)cc1C	27*	i	-2	nt	458	i	29*	68*
C[C@H](CO)N1C[C@H](C)[C@@H](CN(C)Cc2ccc(C(=O)O)cc2)Oc2ncc(-c3ccc(C(=O)N(C)C)cc3)cc2C1=O	nt	nt	nt	112	nt	nt	nt	nt
CCCCc1c(O)c2ccccc2[nH]c1=O	-1	i	-11	nt	370	i	nt	nt
CC(C)c1ccc(O)c(NC(=O)c2ncn[nH]2)c1	0	i	4	100	591	i	nt	nt
CCn1c(SCC(=O)NCCc2ccccc2)nnc1-c1cccs1	14	i	-3	nt	499	i	nt	nt
COC(=O)C1CCCCN1C(=O)c1cc(COc2cccc3cnccc23)on1 (centres undefined)	35*	i	-13	nt	187	i	28*	53*
O=C(NCc1ccco1)/C(=C\c1ccc(F)cc1)NC(=O)c1ccco1	29*	i	-13	97	244	i	5	7
COc1cc(Cc2cc(OC)c(O)c(OC)c2)cc(OC)c1O	nt	nt	nt	108	nt	nt	nt	nt
O=C(NCC(c1ccco1)N1CCCCC1)c1cccc(S(=O)(=O)Nc2ccccc2Cl)c1 (centres undefined)	-10	i	8	107	i	i	nt	nt
COc1cccc(NC(=O)c2cnsn2)c1	25*	i	0	98	239	i	5	3
Cc1ccccc1OCC(O)Cn1c(=N)n(CCN2CCOCC2)c2ccccc21 (centres undefined)	33*!	i	0	100	600	i	21	26*
CCSc1nsc(NC(=O)Nc2cccc(OC)c2)n1	28*	i	-7	103	118	i	37*	61*
C#CCN(C[C@@H](CC(C)C)NC(=O)OC(C)(C)C)S(=O)(=O)c1ccc(Br)cc1F	nt	nt	nt	105	nt	nt	nt	nt
Cc1c(NC(=O)c2nn(C(C)C)c(=O)c3ccccc23)c(=O)n(-c2ccccc2)n1C	nt	nt	nt	102	nt	nt	nt	nt
COc1cc(/C=N/NC(=O)c2cc(-c3c(C)nn(-c4ccccc4)c3C)n[nH]2)ccc1O	-22	i	-25	99	130	i	nt	nt
Cc1cccc2cc(CN(Cc3cccnc3)C(=S)NCCCN(C)C)c(=O)[nH]c12	2	i	-6	113	349	i	nt	nt
SMILES	GPR7 antagonist	CHT PAM	p-CIP stab down	Pemphigus Ab inh	T cell modulator	CHT block	GPR7 antag conf	MCHR1 antag
Cc1ccc(NC(=O)c2nc3nccc(C)n3n2)cc1S(=O)(=O)N1CCCCC1	nt	nt	nt	91	247	nt	nt	nt
COc1ccc(N(C(=O)C2CCCCC2)S(=O)(=O)c2cccc3cccnc23)cc1	21*	i	-32	103	166	i	1	12
CN(C1CCCC1)C1CCN(C(=O)CNC(=O)/C=C/c2ccc(F)cc2)CC1	-1	i	-20	93	307	i	nt	nt
COc1ccc(OC)c(N(C(=O)c2ccco2)C(C(=O)NC2CCCC2)c2cc(OC)c(OC)c(OC)c2)c1 (centres undefined)	32*	i	-1	104	376	i	23	8
COc1ccc(OCc2n(CC(=O)OC3CC(C)CCC3C(C)C)c3ccccc3[n+]2C)cc1 (centres undefined)	71*	i	-34	101	376	i	62*	84*
Cc1c(CN(C)C(=O)C2CCC(=O)N(Cc3ccccc3F)C2)[nH]c2ccccc12 (centres undefined)	nt	nt	nt	110	nt	nt	nt	nt
O=C(c1cccc(S(=O)(=O)N2CCOCC2)c1)N1CCN(c2ncccn2)CC1	nt	nt	nt	104	nt	nt	nt	nt
CN1CCN(CCOC2Cc3ccccc3Sc3ccc(Cl)cc32)CC1 (centres undefined)	23*	i	7	97	188	i	33*	44*
COc1cccc(CN2CCN(Cc3cc4ccccc4[nH]3)CC2CCO)c1 (centres undefined)	67*	i	-1	106	67	i	79*	81*
CCN(CC)S(=O)(=O)c1ccc(NC(=O)c2nc3nc(C)cc(C)n3n2)cc1	-13	i	-7	nt	314	i	nt	nt
Cc1ccc(S(=O)(=O)N2CCOCC2)cc1NC(=O)CN1CCC(Cc2ccccc2)CC1	37*	i	2	87	158	i	25*	38*
CC(=O)/C(N=Nc1c(C)n(C)n(-c2ccccc2)c1=O)=C(\C)O	28*	i	7	95	378	i	0	-4
CCN(CC)C(=O)C1=C(C)N(Cc2ccc(C(C)(C)C)cc2)C(=O)C(CC(=O)NCc2cccs2)C1 (centres undefined)	nt	nt	nt	102	nt	nt	nt	nt
C=C1C(=O)N(C)CCC1C(CC)C(=O)OC (centres undefined)	nt	nt	nt	101	nt	nt	nt	nt
CCCCOc1ccc(C(=O)NNC(=S)NC(=O)CC)cc1	8	i	-3	100	277	i	nt	nt
CC(=O)c1cccc(NS(=O)(=O)c2ccc(C(=O)Nc3ccccc3)cc2)c1	22*	i	-33	105	316	i	29*	50*
COCCNC(=O)Cn1cc(C(=S)N2CCCCC2)c2ccccc21	24*	i	3	97	510	i	-6	3
Cc1nnc(NC(=O)CCN2C(=O)C3CC=CCC3C2=O)s1 (centres undefined)	nt	nt	nt	89	nt	nt	nt	nt
COc1ccc([C@H]2/C=C\CN(C(=O)c3ccc(C)cc3)[C@@H](C)C(=O)N2Cc2ccc(F)cc2)cc1	nt	i	nt	90	640	i	nt	nt
